“And” between values parts separate entries of the source, which are not always exact repeats. Equal entries are not always repeated. The source made the active and inactive calls.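 How the source made its calls: active means compounds specific to the target that block phage lysis by more than 30% when retested across doses; inactive means the rest, not confirmed on retesting.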 Where only a bound is given, the exact number is not on record here.

Tested on in the first test: not listed separately
Briefly: capsule biogenesis inhibitors via T7 lysis, dose response, EV36 K1 hybrid, OD600, round 6 (AID 624055). The settings on record: E. coli EV36 T7 phage lysis, OD600; at 50 µM (top of the series). In outline:
(§1)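 Material: Escherichia coli EV36, a K1:K-12 hybrid strain | Input: Overnight culture at 1:100 dilution | Detection: Absorbance at 600 nm | Measure: Inhibition of phage lysis by OD600 | Compound: Two-fold serial compound dilution series, 1% DMSO final | Incubation: 1.5 h compound pre-exposure, 3 h post-infection | Probe or stimulus: T7 phage infection after compound pre-exposure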
In the case of `O=C(Nc1cc(-c2ccc(OC(F)(F)F)cc2)sc1C(=O)O)c1cc2ccccc2o1`, the phage lysis inhibition is -11.1% (inactive).

With `CC(C)(C)c1ccc(-c2cc(NC(=O)c3ccc(Br)s3)c(C(=O)O)s2)cc1`, the phage lysis inhibition is -10.5% (inactive).

For the molecule `COc1cc2sc(NC(=O)c3ccc(Br)s3)nc2cc1F`, the phage lysis inhibition is -13% (inactive).

Consider `O=C(Nc1cc(-c2ccc(OC(F)(F)F)cc2)sc1C(=O)O)c1cccc(F)c1`, for which the phage lysis inhibition is -12.3% (inactive).

In the case of `O=C(NC1CCNCC1)c1ccc2ncsc2c1`, the phage lysis inhibition is 135% (inactive).

In the case of `O=C(Nc1cc(-c2ccc(OCCCC(F)(F)F)cc2)sc1C(=O)O)c1cc(Br)c(Br)o1`, the phage lysis inhibition was -18.4% (inactive) and -21% (inactive).

As to `O=C(NCCc1ccncc1)c1ccc2ncsc2c1`, the phage lysis inhibition is 127% (inactive).

For `O=C(Nc1ccncc1)c1ccc2ncsc2c1`, the phage lysis inhibition is 121% (inactive).

For `O=C(NCc1ccncc1)c1ccc2ncsc2c1`, the phage lysis inhibition was 128% (inactive).

Another test has as its system E. coli EV36 T7 phage lysis, OD600. The description is as above.
Settings: not given
In outline:
as §1
For `O=C(O)c1sc(-c2ccc(OCCC(F)(F)F)cc2)cc1NC(=O)c1c(F)cc(F)cc1F`, the half-maximal inhibitory concentration (IC50) (as a rule, the concentration that gives 50% inhibition) is less than 6.25 µM.

Regarding `O=C(O)c1sc(-c2ccc(OCCC(F)(F)F)cc2)cc1NC(=O)c1c(F)cccc1F`, the 50% inhibitory concentration (IC50) was less than 6.25 µM.

On to `COc1ccc2nc(NC(=O)c3ccc(Br)s3)sc2c1`, for which the IC50 is less than 0.21 µM.

On to `[N-]=[N+]=NCCOc1ccc(-c2cc(NC(=O)c3c(F)cccc3F)c(C(=O)O)s2)cc1`, for which the IC50 is less than 6.25 µM.

Consider `CCCOc1ccc(-c2cc(NC(=O)c3c(F)cc(F)cc3F)c(C(=O)O)s2)cc1`, for which the IC50 was less than 6.25 µM.

Regarding `O=C(O)c1sc(-c2ccc(OCCCC(F)(F)F)cc2)cc1NC(=O)c1c(F)cccc1F`, the IC50 was less than 6.25 µM.

Consider `CCCCOc1ccc(-c2cc(NC(=O)c3c(F)cc(F)cc3F)c(C(=O)O)s2)cc1`, for which the IC50 was less than 6.25 µM.

In the case of `CCCCOc1ccc(-c2cc(NC(=O)c3c(F)cccc3F)c(C(=O)O)s2)cc1`, the IC50 is less than 6.25 µM.

Turning to `O=C(O)c1sc(-c2ccc(OCC(F)(F)F)cc2)cc1NC(=O)c1c(F)cccc1F`, the IC50 was less than 6.25 µM.

Regarding `O=C(Nc1cc(-c2ccc(OCC(F)(F)F)cc2)sc1C(=O)O)c1ccc(Br)o1`, the IC50 was less than 6.25 µM.

With `O=C(O)c1sc(-c2ccc(OCCCC(F)(F)F)cc2)cc1NC(=O)c1c(F)cc(F)cc1F`, the IC50 is less than 6.25 µM.

Take `O=C(Nc1cc(-c2ccc(OCCCC(F)(F)F)cc2)sc1C(=O)O)c1ccc(Br)o1`: the IC50 was less than 6.25 µM.

On to `CCCCOc1ccc(-c2cc(NC(=O)c3cc(Br)c(Br)o3)c(C(=O)O)s2)cc1`, for which the IC50 was less than 6.25 µM.

Turning to `O=C(O)c1sc(-c2ccc(OCC(F)(F)F)cc2)cc1NC(=O)c1c(F)cc(F)cc1F`, the IC50 is less than 6.25 µM.

For the molecule `CCCc1ccc(-c2cc(NC(=O)c3c(F)cc(F)cc3F)c(C(=O)O)s2)cc1`, the IC50 is less than 6.25 µM.

As for `CCCc1ccc(-c2cc(NC(=O)c3cc(Br)c(Br)o3)c(C(=O)O)s2)cc1`, the IC50 was less than 6.25 µM.

Take `CCCc1ccc(-c2cc(NC(=O)c3ccc(Br)o3)c(C(=O)O)s2)cc1`: the IC50 was less than 6.25 µM.

In the case of `O=C(Nc1cc(-c2ccc(OC(F)(F)F)cc2)sc1C(=O)O)c1ccc(Br)o1`, the IC50 is less than 6.25 µM.

With `CCCc1ccc(-c2cc(NC(=O)c3c(F)cccc3F)c(C(=O)O)s2)cc1`, the half-maximal inhibitory concentration (IC50) is less than 6.25 µM.

In the case of `O=C(O)c1sc(-c2ccc(OC(F)(F)F)cc2)cc1NC(=O)c1c(F)cccc1F`, the IC50 was less than 6.25 µM.

As for `CCOc1ccc(-c2cc(NC(=O)c3c(F)cc(F)cc3F)c(C(=O)O)s2)cc1`, the IC50 is less than 6.25 µM.

For `CCOc1ccc(-c2cc(NC(=O)c3c(F)cccc3C(F)(F)F)c(C(=O)O)s2)cc1`, the half-inhibitory concentration (IC50) was less than 6.25 µM.

`CCOc1ccc(-c2cc(NC(=O)c3c(F)cccc3F)c(C(=O)O)s2)cc1`: the IC50 is less than 6.25 µM.

Regarding `O=C(Nc1ccncc1)c1ccc2ncsc2c1`, the IC50 was less than 6.25 µM.

As to `CCCCOc1ccc(-c2cc(NC(=O)c3ccc(Br)o3)c(C(=O)O)s2)cc1`, the half-maximal inhibitory concentration (IC50) was less than 6.25 µM.

With `O=C(Nc1cc(-c2ccc(OCCC(F)(F)F)cc2)sc1C(=O)O)c1ccc(Br)o1`, the IC50 was less than 6.25 µM.
